Source: PubChem BioAssay
CSN inh: CSN deneddylation inhibition. Q92905. Purified CSN, SCF-Nedd8-OG deneddylation, fluorescence polarization. inhibition, % at 12.5 µM. 360,000 tested, 0.38% active. AID 651999;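 active = pattern-corrected inhibition above about 35%, with an unprinted fluorescence ratio check between 0.5 and 1.5, limit read from the data, passing the limit was not always enough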
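Assay system: purified human Csn5 enzyme expressed in HEK293T cells; Input: 0.24 nM Csn5 enzyme, final concentration; Reagent: 10 nM SCFSkp2-Nedd8OG; Compound dosing: 12.5 µM single point; Times: reaction 90 min, room temperature; Technique: fluorescence polarization readout.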
TbMetRS inhib: blocks T. brucei methionyl-tRNA synthetase activity. purified T. brucei MetRS, ATP depletion, Kinase-Glo luminescence. inhibition, % at 11.9 µM. 360,000 tested, 0.4% active;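 active = inhibition above a per-plate cutoff of the control wells' mean inhibition plus 3 SD, cut at about 5.5% in these data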
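Material: T. brucei methionyl-tRNA synthetase, purified; reagent: substrates ATP, L-methionine and bulk Escherichia coli tRNA; dosing: 11.9 µM single point; timing: 15 min plus 2 h at 25 °C; detection: luminescence of leftover ATP; evaluation: % inhibition; control set: DMSO-only wells as low control; replicates: singlicate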
TPT1 inhibitor: inhibitors of Candida albicans tRNA 2'-phosphotransferase TPT1; recombinant caTPT1, FP RNA substrate dephosphorylation; inhibition, % at 5 µM; 300,000 tested, 0.81% active; AID 1962;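 active = inhibition above the mean of all tested compounds plus 3 SD, set per screening campaign, cut at about 24% in these data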
HNF4A DNA FP: change in binding of human HNF4 alpha to DNA. P41235. HNF4a-FITC DNA binding, fluorescence polarization, 1 h. activity change, % at 10 µM. 360,000 tested, 0.3% active; in the data active = activity change above about 30%, passing the limit was not always enough
Target sequence (P41235 whole entry, looked up): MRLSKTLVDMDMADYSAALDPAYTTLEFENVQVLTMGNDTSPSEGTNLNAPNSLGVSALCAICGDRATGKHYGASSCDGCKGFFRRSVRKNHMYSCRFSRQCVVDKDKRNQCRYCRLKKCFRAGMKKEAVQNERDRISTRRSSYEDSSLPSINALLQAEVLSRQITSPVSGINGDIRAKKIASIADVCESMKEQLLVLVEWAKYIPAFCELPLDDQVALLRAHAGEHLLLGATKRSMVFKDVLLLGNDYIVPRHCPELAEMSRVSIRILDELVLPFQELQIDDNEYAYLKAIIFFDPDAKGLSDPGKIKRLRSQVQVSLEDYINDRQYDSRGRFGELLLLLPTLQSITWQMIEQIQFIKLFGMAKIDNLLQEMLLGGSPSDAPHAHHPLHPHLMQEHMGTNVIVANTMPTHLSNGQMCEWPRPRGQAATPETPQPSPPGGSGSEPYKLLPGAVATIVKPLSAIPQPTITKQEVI
IDE act: boosts human insulin-degrading enzyme activity in HEK cells; FAbeta-B cleavage, fluorescence polarization; 0% vehicle, 100% cell-free pure enzyme wells; activation, % at 5.96 µM; 340,000 tested, 0.073% active; AID 493087;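 active = activation above the mean of all tested compounds plus 3 SD, set per screening campaign, cut at about 17% in these data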
IDE cell inh: inhibits human insulin-degrading enzyme in HEK cells. 320,000 tested, 0.41% active. FAbetaB cleavage, fluorescence polarization. inhibition, % at 5.59 µM. AID 434962;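 active = percent inhibition above the average of all tested compounds plus 3 SD, set per screening campaign, cut at about 16% in these data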;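 also: IDE supplied by intact live HEK cells; FP after avidin binding of uncleaved biotin substrate so inhibition keeps polarization high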
TbMetRS confirm: confirmation of Trypanosoma brucei MetRS inhibitors. shares compounds with TbMetRS inhib. T. brucei MetRS enzyme, luminescence (ATP depletion). inhibition, % at 11.9 µM. 1,400 tested, 93% active. AID 624412; in the data active = inhibition above about 7%
Jurkat cytotox: Jurkat T cell cytotoxicity for MetRS hits | Jurkat cells viability, ATP luminescence | AID 624413 | shares compounds with TbMetRS inhib | 1,400 tested, 12% active | inhibition, % at 8.3 µM; in the data active = inhibition above about 15%
Tb MetRS inh FP: orthogonal test for Trypanosoma brucei MetRS inhibitors | shares compounds with TbMetRS inhib | purified T. brucei MetRS, fluorescence polarization | inhibition, % at 11.9 µM | 1,400 tested, 44% active | AID 651607; in the data active = inhibition above about 17%
CSN5 deneddyl: Csn5 (human) deneddylation inhibition, single-concentration validation; shares compounds with CSN inh; Csn5 deneddylation of SCF-Nedd8OG, fluorescence polarization, 90 min; inhibition, % at 16.6 µM; 540 tested, 62% active; AID 720654; in the data active = inhibition above about 50%
MMP-2 counter: counter-screen for CSN deneddylation inhibitors: human MMP-2 inhibition. recombinant MMP-2, FRET substrate fluorescence, 60 min. inhibition, % at 16.6 µM. 540 tested, 33% active. AID 720655. shares compounds with CSN inh;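 active = corrected plate-normalized z-score of 5 or more, or -5 or less, or inhibition of 15% or more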
Thrombin cntr: counter-screen for CSN deneddylation inhibitors: bovine thrombin inhibition; shares compounds with CSN inh; bovine thrombin cleavage of Ub4-pepOG, fluorescence polarization; inhibition, % at 16.6 µM; 540 tested, 49% active; AID 720656;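 active = inhibition at or above a set limit, with a fluorescence interference ratio between 0.5 and a set maximum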
Each line names hits and unclear results; the compound was inactive in the other large screens (follow-up assays come after a bar, where shown). Hits are enriched below; roughly 1.7% of the tested compounds scored in any of these assays.

O=C(O)c1ccc(-n2cccc2/C=N\NC(=O)c2cc3cc(Br)ccc3o2)cc1	CSN inh 43 | CSN5 deneddyl inactive | MMP-2 counter 21 | Thrombin cntr 22
CCCN(C(=O)C1CCN(S(=O)(=O)c2ccc(OC)c(OC)c2)CC1)C1CCS(=O)(=O)C1 (stereo not given)	none
CC1CCCCC1NC(=O)CN1CCC(NC(=O)C(C)(C)C)CC1 (stereo not given)	none (no result: TPT1 inhibitor, IDE act, IDE cell inh)
COc1cc(/C=C2\SC(=S)N(NC(=O)c3cccc(O)c3)C2=O)ccc1O	CSN inh 50, HNF4A DNA FP 47 (no result: TPT1 inhibitor, IDE cell inh) | CSN5 deneddyl 96 | MMP-2 counter inactive | Thrombin cntr 40
CCCCn1c(NC(=O)c2ccccc2)c(C#N)c2nc3ccccc3nc21	CSN inh 69, TbMetRS inhib 11, HNF4A DNA FP 85 (no result: TPT1 inhibitor, IDE cell inh) | TbMetRS confirm 15 | Jurkat cytotox inactive | Tb MetRS inh FP inactive | CSN5 deneddyl inactive | MMP-2 counter inactive | Thrombin cntr inactive
Oc1ccccc1CNc1ccc(OC(F)(F)F)cc1	none (no result: IDE act)
CC(=O)Nc1ccc(CNc2nc3cc(-c4ccc(F)cc4)sc3c(=O)n2C)cc1	none (no result: TPT1 inhibitor, IDE act, IDE cell inh)
Oc1ccc(C2=Nn3c(nnc3-c3ccco3)SC2)cc1O	CSN inh 38 | MMP-2 counter 31 | Thrombin cntr inactive
O=C(CCc1c[nH]c2ccccc12)N1CCN(S(=O)(=O)c2ccc(F)cc2)CC1	none (no result: TPT1 inhibitor, IDE cell inh)
S=c1[nH]nc(-c2cc(-c3ccccc3)n[nH]2)n1/N=C/C(Br)=C/c1ccccc1	none (no result: IDE act)
O=C1/C(=C\c2cccc(O)c2)SC(=S)N1Cc1ccccc1	none
COc1ccc(C(=O)C2CCCN(S(=O)(=O)c3ccc(C(C)=O)cc3)C2)c(C)c1 (stereo not given)	none
O=C(O)c1cccc(N2C(=O)/C(=C/c3ccc(SCc4ccc(Cl)cc4)o3)SC2=S)c1	CSN inh 45.7 (no result: TPT1 inhibitor, IDE cell inh) | MMP-2 counter inactive | Thrombin cntr 48.9
COCCNC(=O)C1(C)CCCN(C(=O)c2ccc(F)c(Cl)c2)C1 (stereo not given)	none (no result: TPT1 inhibitor, IDE act, IDE cell inh)
Cc1ccccc1NC(=O)N(CCc1nc2ccccc2[nH]1)Cc1ccccc1	TbMetRS inhib 7.0 | TbMetRS confirm 14 | Jurkat cytotox inactive | Tb MetRS inh FP inactive
Cc1ccccc1NC(=O)CN1C(=O)S/C(=C\c2ccc(-c3cc(C(=O)O)ccc3C)o2)C1=O	CSN inh 71.4 (no result: TPT1 inhibitor, IDE cell inh) | MMP-2 counter inactive | Thrombin cntr inactive
O=C(NCc1cccs1)c1cccc(Nc2nc3ccc(Br)cc3[nH]2)c1	TbMetRS inhib 5.7 | TbMetRS confirm 25.1 | Jurkat cytotox inactive | Tb MetRS inh FP 21.6
COc1ccc(-c2ccc3[nH]c4c(c3c2)CCN2C(=O)[C@@H]([C@H](C)O)[C@@H](N(C)C(=O)Nc3ccccc3)C[C@@H]42)cc1	none (no result: TPT1 inhibitor, IDE act, IDE cell inh)
Cc1ccc(S(=O)(=O)N2CCC(C(=O)N3CCCCCCC3)CC2)cc1C	none (no result: TPT1 inhibitor, IDE act, IDE cell inh)
Cc1cc(-c2nnc(SCC(=O)Nc3cccc(F)c3)n2N)n[nH]1	none
